This note sets out measurements from PMC2494688 (Diabetes, 2008).

Assay [1] has as its system islets from GPR40−/− mice. The experiment in a line: Static GDIS assay, 1-h incubation, GPR40−/− islets. The class given is cell-based, mouse. To be noted: 200 μmol/l, 16 mmol/l glucose, n = 6, P > 0.05. The essentials: (§1)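 Islets isolated by collagenase digestion and Ficoll gradient, cultured overnight in RPMI-1640 with 11 mmol/l glucose. Preincubated 30 min in KRB (0.2% BSA) with 2 mmol/l glucose. One islet/well incubated 60 min at 2 or 16 mmol/l glucose, ± 200 μmol/l oleate or palmitate or 10 μmol/l test compound; DMSO vehicle. Insulin by ultrasensitive rat insulin ELISA. Two experiments, six replicates in total. Wild-type islets also tested across a compound concentration series at 16 mmol/l glucose (three experiments).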

Assay [2] has as its system islets from wild-type mice. Nature of the assay: Static GDIS assay, 1-h incubation, wild-type islets. The class given is cell-based, mouse. To be noted: 200 μmol/l, 16 mmol/l glucose, n = 6. The essentials: as §1
A further assay addresses human GPR40 (Homo sapiens, UniProt O14842). The class given is cell-based. To be noted: CHO cells, in words. The essentials: (§2)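 GPR40 stably expressed in CHO cells carrying NFAT β-lactamase, seeded 1 day before. Test compound in DMSO, diluted in assay buffer, added as a 5× solution. Calcium signal read on FLIPR from 10 s before addition. EC50 taken from concentration–response curves.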

In the next assay the target is mouse GPR40 (Mus musculus, UniProt Q76JU9). The format is cell-based. The conditions noted are these: CHO cells, in words. The essentials:
as §2

Another assay has as its system wild-type C57BL/6 mice. The experiment in a line: IPGTT in wild-type lean mice. The conditions noted are these: 0.0025 mg/kg, positive control. The class given is in vivo, mouse. An outline of the steps:
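Lean male C57BL/6N mice fasted 5–6 h, dosed orally with compound (1–100 mg/kg) or 0.25% methylcellulose vehicle (10 ml/kg) 60 min before 2 g/kg i.p. dextrose. Tail glucose sampled to 60 min. Percent inhibition derived from the 0–60 min AUC minus the vehicle/water group AUC. Plasma compound measured by LC-MS/MS at 60 min of IPGTT (2 h post-dose).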

human GPR40, sequence (O14842 whole entry): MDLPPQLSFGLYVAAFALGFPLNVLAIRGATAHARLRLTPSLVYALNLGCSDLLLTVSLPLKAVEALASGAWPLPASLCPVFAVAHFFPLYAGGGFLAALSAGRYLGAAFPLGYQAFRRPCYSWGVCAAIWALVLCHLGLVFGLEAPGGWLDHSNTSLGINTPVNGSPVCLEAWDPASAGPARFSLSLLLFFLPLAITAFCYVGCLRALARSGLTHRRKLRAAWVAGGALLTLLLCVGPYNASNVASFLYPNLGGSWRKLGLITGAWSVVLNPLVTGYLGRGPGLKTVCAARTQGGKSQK
mouse GPR40, sequence (Q76JU9 whole entry): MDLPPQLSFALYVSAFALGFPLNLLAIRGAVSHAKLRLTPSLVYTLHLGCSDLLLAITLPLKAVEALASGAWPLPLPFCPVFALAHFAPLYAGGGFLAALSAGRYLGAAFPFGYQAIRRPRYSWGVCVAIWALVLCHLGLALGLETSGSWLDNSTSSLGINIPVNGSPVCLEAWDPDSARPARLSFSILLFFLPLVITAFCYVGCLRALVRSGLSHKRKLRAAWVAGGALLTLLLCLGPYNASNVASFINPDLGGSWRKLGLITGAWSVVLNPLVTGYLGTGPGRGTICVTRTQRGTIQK

Turning to `CCCCCCCC/C=C\CCCCCCCC(=O)O` [oleic C18:1, oleic acid], the “Promotion of glucose-dependent insulin secretion” value in assay [1] amounted to 1.2 ± 0.3 fold; in assay [2], 1.9 ± 0.4 fold.

On to `CCC(=O)O` [propionic C3:0], for which the “Activation of human GPR40 receptor” value at human GPR40 was “minimal activation”. The “Activation of mouse GPR40 receptor” value on mouse GPR40 is on record as “minimal activation”.

In the case of `CCCCCCCCCCCCCCCC(=O)O` [palmitate, palmitic acid], the figures for the “Promotion of glucose-dependent insulin secretion” value in assay [1] and in assay [2] were 1.8 ± 0.5 fold and 2.4 ± 0.3 fold, respectively.

On to `CCCC(=O)O` [butyric C4:0], for which, on human GPR40, the “Activation of human GPR40 receptor” value is on record as “minimal activation”. For the same molecule, at mouse GPR40, the “Activation of mouse GPR40 receptor” value is reported as “minimal activation”.

In the case of “exendin-4: glucagon-like peptide 1 mimetic, positive control”, the “Effect on glucose excursion during IPGTT” value in the assay on wild-type C57BL/6 mice is “completely prevented any glucose excursion”.

`CCCCC(=O)O` [pentanoic C5:0, pentanoic acid]: the “Activation of human GPR40 receptor” value on human GPR40 is listed as “minimal activation”. Moreover, the “Activation of mouse GPR40 receptor” value at mouse GPR40 is given as “minimal activation”.
